Test results as given in ChEMBL document CHEMBL1122179, “1-(alkylamino)isochromans: hypotensives with peripheral and central activities” (J Med Chem, 1982).
Active and inactive are the calls of the source. The calls are words filed in the database; no cut-off is given here.

Experiments:
Rattus norvegicus [1] = assay: Delta BP refers to oral hypotensive activity of compound which is evaluated at 4 hr and 24 hr in restrained, normotensive conscious rats at a dose of 50 mg/kg; format: functional, organism-based; parameters: dose 50 mg/kg
How it was run: (§1)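 Female Sprague-Dawley rats, normotensive, restrained in a towel. Blood pressure was read directly via chronic indwelling aortic cannulas exteriorized at the nape, before and 4 and 24 h after an oral dose suspended in carboxymethylcellulose (10 mL/kg). Values from two animals were averaged at each time; a mean change of at least 5 mmHg was taken as significant (p < 0.05).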

Rattus norvegicus [2] = assay: Delta BP refers to oral hypotensive activity of compound which is evaluated at 4 hr and 24 hr in restrained, normotensive conscious rats at a dose of 50 mg/kg; -15/3; format: functional; how it was run: as §1
Rattus norvegicus [3] = assay: Delta BP refers to oral hypotensive activity of compound which is evaluated at 4 hr and 24 hr in restrained, normotensive conscious rats at a dose of 50 mg/kg; -17/-16; format: functional; how it was run: as §1
Rattus norvegicus [4] = assay: Delta BP refers to oral hypotensive activity of compound which is evaluated at 4 hr and 24 hr in restrained, normotensive conscious rats at a dose of 50 mg/kg; -19/-21; format: functional; how it was run: as §1
Rattus norvegicus [5] = assay: Delta BP refers to oral hypotensive activity of compound which is evaluated at 4 hr and 24 hr in restrained, normotensive conscious rats at a dose of 50 mg/kg; -3/-1; format: functional; how it was run: as §1
Rattus norvegicus [6] = assay: Delta BP refers to oral hypotensive activity of compound which is evaluated at 4 hr and 24 hr in restrained, normotensive conscious rats at a dose of 50 mg/kg; -8/-10; format: functional; how it was run: as §1
Rattus norvegicus [7] = assay: Delta BP refers to oral hypotensive activity of compound which is evaluated at 4 hr and 24 hr in restrained, normotensive conscious rats at a dose of 50 mg/kg; -10/-3; format: functional; how it was run: as §1
Rattus norvegicus [8] = assay: Delta BP refers to oral hypotensive activity of compound which is evaluated at 4 hr and 24 hr in restrained, normotensive conscious rats at a dose of 50 mg/kg; 0/-14; format: functional; how it was run: as §1
Rattus norvegicus [9] = assay: Delta BP refers to oral hypotensive activity of compound which is evaluated at 4 hr and 24 hr in restrained, normotensive conscious rats at a dose of 50 mg/kg; 2/2; format: functional; how it was run: as §1
Rattus norvegicus [10] = assay: Delta BP refers to oral hypotensive activity of compound which is evaluated at 4 hr and 24 hr in restrained, normotensive conscious rats at a dose of 50 mg/kg; -13/-19; format: functional; how it was run: as §1
Rattus norvegicus [11] = assay: Delta BP refers to oral hypotensive activity of compound which is evaluated at 4 hr and 24 hr in restrained, normotensive conscious rats at a dose of 50 mg/kg; -18/-28; format: functional; how it was run: as §1
Rattus norvegicus [12] = assay: Delta BP refers to oral hypotensive activity of compound which is evaluated at 4 hr and 24 hr in restrained, normotensive conscious rats at a dose of 15 mg/kg; -8/-10; format: functional; how it was run: as §1
Rattus norvegicus [13] = assay: Delta BP refers to oral hypotensive activity of compound which is evaluated at 4 hr and 24 hr in restrained, normotensive conscious rats at a dose of 50 mg/kg; -4/-2; format: functional; how it was run: as §1
Rattus norvegicus [14] = assay: Delta BP refers to oral hypotensive activity of compound which is evaluated at 4 hr and 24 hr in restrained, normotensive conscious rats at a dose of 50 mg/kg; 0/-1; format: functional; how it was run: as §1
Rattus norvegicus [15] = assay: Delta BP refers to oral hypotensive activity of compound which is evaluated at 4 hr and 24 hr in restrained, normotensive conscious rats at a dose of 15 mg/kg; -13/-14; format: functional; how it was run: as §1
Rattus norvegicus [16] = assay: Delta BP refers to oral hypotensive activity of compound which is evaluated at 4 hr and 24 hr in restrained, normotensive conscious rats at a dose of 50 mg/kg; -12/-5; format: functional; how it was run: as §1
Rattus norvegicus [17] = assay: Delta BP refers to oral hypotensive activity of compound which is evaluated at 4 hr and 24 hr in restrained, normotensive conscious rats at a dose of 50 mg/kg; -9/-10; format: functional; how it was run: as §1
Rattus norvegicus [18] = assay: Delta BP refers to oral hypotensive activity of compound which is evaluated at 4 hr and 24 hr in restrained, normotensive conscious rats at a dose of 50 mg/kg; -13/-2; format: functional; how it was run: as §1
Rattus norvegicus [19] = assay: Delta BP refers to oral hypotensive activity of compound which is evaluated at 4 hr and 24 hr in restrained, normotensive conscious rats at a dose of 50 mg/kg; -19/-9; format: functional; how it was run: as §1

## COc1cc2c(cc1OC)C(CCN1CCN(c3ccc(Cl)cc3)CC1)OC(C)(C)C2 (stereo not given)
Rattus norvegicus [1]
  Delta blood pressure: inactive

## COc1cc2c(cc1OC)C(CCN1CCN(c3ccccc3OC)CC1)OC(C)(C)C2 (stereo not given)
Rattus norvegicus [2]
  Delta blood pressure: -15 mmHg
Rattus norvegicus [3]
  Delta blood pressure: -17 mmHg

## COc1cc2c(cc1OC)C(CCCN1CCN(c3ccccn3)CC1)(c1ccc(F)cc1)OCC2 (stereo not given)
Rattus norvegicus [4]
  Delta blood pressure: -19 mmHg

## COc1cc2c(cc1OC)C(CCCN1CCN(c3ccccc3Cl)CC1)(c1ccc(F)cc1)OCC2 (stereo not given)
Rattus norvegicus [1]
  Delta blood pressure: inactive

## COc1cc2c(cc1OC)C(CN1CCN(c3ccccc3Cl)CC1)OCC2 (stereo not given)
Rattus norvegicus [1]
  Delta blood pressure: inactive

## COc1cc2c(cc1OC)C(C)(CCN1CCN(c3ccccc3Cl)CC1)OCC2 (stereo not given)
Rattus norvegicus [5]
  Delta blood pressure: -3 mmHg

## COc1cc2c(cc1OC)C(CCN1CCN(c3ccccc3Cl)CC1)OC(C)(C)C2 (stereo not given)
Rattus norvegicus [1]
  Delta blood pressure: inactive

## COc1cc2c(cc1OC)C(C)(CCN1CCN(c3ccc(Cl)cc3)CC1)OCC2 (stereo not given)
Rattus norvegicus [6]
  Delta blood pressure: -8 mmHg

## COc1cc2c(cc1OC)C(C)(CCCN1CCN(c3ccc(F)cc3)CC1)OCC2 (stereo not given)
Rattus norvegicus [7]
  Delta blood pressure: -10 mmHg

## COc1cc2c(cc1OC)C(CCCN1CCN(c3ccccc3OC)CC1)(c1ccc(F)cc1)OCC2 (stereo not given)
Rattus norvegicus [1]
  Delta blood pressure: inactive

## COc1cc2c(cc1OC)C(CCCN1CCN(c3ccc(Cl)cc3)CC1)(c1ccc(F)cc1)OCC2 (stereo not given)
Rattus norvegicus [1]
  Delta blood pressure: inactive

## COc1cc2c(cc1OC)C(C)(CCN1CCN(c3ccccc3C)CC1)OCC2 (stereo not given)
Rattus norvegicus [1]
  Delta blood pressure: inactive

## COc1cc2c(cc1OC)C(CN1CCN(c3ccc(F)cc3)CC1)OCC2 (stereo not given)
Rattus norvegicus [8]
  Delta blood pressure: 0 mmHg

## COc1cc2c(cc1OC)C(CN1CCN(c3cccc(C(F)(F)F)c3)CC1)OCC2 (stereo not given)
Rattus norvegicus [9]
  Delta blood pressure: 2 mmHg

## COc1cc2c(cc1OC)C(CN1CCN(c3ccc(Cl)cc3)CC1)OCC2 (stereo not given)
Rattus norvegicus [10]
  Delta blood pressure: -13 mmHg

## COc1cc2c(cc1OC)C(CCCN1CCN(c3cccc(C(F)(F)F)c3)CC1)(c1ccc(F)cc1)OCC2 (stereo not given)
Rattus norvegicus [1]
  Delta blood pressure: inactive

## COc1cc2c(cc1OC)C(C)(C)COC2CCN1CCN(c2ccccc2OC)CC1 (stereo not given)
Rattus norvegicus [1]
  Delta blood pressure: inactive

## COc1cc2c(cc1OC)C(C)(C)COC2CCN1CCN(c2ccccc2C)CC1 (stereo not given)
Rattus norvegicus [11]
  Delta blood pressure: -18 mmHg
Rattus norvegicus [12]
  Delta blood pressure: -8 mmHg

## COc1cc2c(cc1OC)C(C)(CCCN1CCN(c3ccccc3)CC1)OCC2 (stereo not given)
Rattus norvegicus [13]
  Delta blood pressure: -4 mmHg

## COc1cc2c(cc1OC)C(C)(C)COC2CCN1CCN(c2cccc(C(F)(F)F)c2)CC1 (stereo not given)
Rattus norvegicus [14]
  Delta blood pressure: 0 mmHg

## COc1cc2c(cc1OC)C(CCN1CCN(c3ccccn3)CC1)OCC2 (stereo not given)
Rattus norvegicus [15]
  Delta blood pressure: -13 mmHg
Rattus norvegicus [16]
  Delta blood pressure: -12 mmHg

## COc1cc2c(cc1OC)C(C)(CCCN1CCN(c3cccc(C(F)(F)F)c3)CC1)OCC2 (stereo not given)
Rattus norvegicus [1]
  Delta blood pressure: inactive

## COc1cc2c(cc1OC)C(C)(CCN1CCN(c3ccccc3OC)CC1)OCC2 (stereo not given)
Rattus norvegicus [17]
  Delta blood pressure: -9 mmHg

## COc1cc2c(cc1OC)C(C)(C)COC2CCN1CCN(c2ccc(Cl)cc2)CC1 (stereo not given)
Rattus norvegicus [18]
  Delta blood pressure: -13 mmHg

## COc1cc2c(cc1OC)C(CCN1CCN(c3ccccc3OC)CC1)OCC2 (stereo not given)
Rattus norvegicus [1]
  Delta blood pressure: inactive

## COc1cc2c(cc1OC)C(CCN1CCN(c3ccccc3C)CC1)OCC2 (stereo not given)
Rattus norvegicus [19]
  Delta blood pressure: -19 mmHg

## COc1cc2c(cc1OC)C(C)(C)COC2CCN1CCN(c2ccccn2)CC1 (stereo not given)
Rattus norvegicus [1]
  Delta blood pressure: inactive
